# CAL PDZ FP-1: untagged CAL PDZ binding inhibitors, primary screen, biochemical, fluorescence polarization, HTS; Golgi-associated PDZ and coiled-coil motif-containing protein (Homo sapiens), Q9HD26; purified CAL PDZ, TMR-peptide fluorescence polarization, 1 h; inhibition, % at 24.9 µM; hit rate 0.92% among 300,000; AID 602252, 2012;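 active means mean inhibition of at least 30% with at least half of replicates also reaching 30%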;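 further: 0% = DMSO neutral control and 100% = excess unlabeled competitor peptide PRC23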
# ERAP1 inh: human ERAP1 aminopeptidase inhibitors, primary screen, biochemical, single point, plate reader. AID 652197, 2013. inhibition, % at 10.7 µM. hit rate 0.15% among 340,000. recombinant ERAP1, Leu-AMC fluorescence, 60 min;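 active means mean replicate inhibition of at least 30%, or all replicates individually reaching that 30% level; inactive means mean below 30% and not every replicate reaching it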;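 further: 0% = neutral control wells and 100% = L-leucinethiol positive control wells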
# Target sequence (Q9NZ08 whole entry, looked up): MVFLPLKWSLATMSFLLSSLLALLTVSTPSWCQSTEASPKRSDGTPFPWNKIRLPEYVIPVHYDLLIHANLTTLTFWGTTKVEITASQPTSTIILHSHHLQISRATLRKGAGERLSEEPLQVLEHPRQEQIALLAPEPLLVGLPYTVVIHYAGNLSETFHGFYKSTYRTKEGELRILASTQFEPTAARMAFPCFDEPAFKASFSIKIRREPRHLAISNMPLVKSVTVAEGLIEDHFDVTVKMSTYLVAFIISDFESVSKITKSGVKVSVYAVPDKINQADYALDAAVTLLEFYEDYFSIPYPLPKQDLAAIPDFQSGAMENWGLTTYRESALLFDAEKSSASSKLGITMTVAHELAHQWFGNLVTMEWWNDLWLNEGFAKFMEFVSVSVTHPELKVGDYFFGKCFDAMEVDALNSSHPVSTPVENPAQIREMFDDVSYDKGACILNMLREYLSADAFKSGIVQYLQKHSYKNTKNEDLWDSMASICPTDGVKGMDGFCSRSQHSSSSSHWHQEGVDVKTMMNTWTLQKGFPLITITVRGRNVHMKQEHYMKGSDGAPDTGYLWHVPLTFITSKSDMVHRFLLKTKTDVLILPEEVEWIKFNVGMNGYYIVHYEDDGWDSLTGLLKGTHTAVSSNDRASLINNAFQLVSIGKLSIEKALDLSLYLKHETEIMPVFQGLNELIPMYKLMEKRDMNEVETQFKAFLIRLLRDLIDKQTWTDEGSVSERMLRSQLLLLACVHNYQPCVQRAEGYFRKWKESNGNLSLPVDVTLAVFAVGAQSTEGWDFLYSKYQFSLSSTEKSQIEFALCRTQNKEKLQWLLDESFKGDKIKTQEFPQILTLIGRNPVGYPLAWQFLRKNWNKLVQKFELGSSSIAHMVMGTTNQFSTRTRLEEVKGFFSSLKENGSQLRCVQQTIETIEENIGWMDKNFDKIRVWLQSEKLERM
# DENV2 CPE rescue: inhibitors of DENV2 cytopathic effect, primary screen, cell-based, plate reader, single concentration; DENV2-infected cells, cytopathic effect rescue; CPE inhibition, % at 9.99 µM; hit rate 1.7% among 350,000; AID 651640, 2012; in the data active means CPE inhibition above about 20%, passing the limit was not always enough; tested in BHK-21 cells;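 further: 0% = median of neutral control wells and 100% = median of positive control wells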
# S100A4 MyoIIA: inhibitors of S100A4-myosin IIA peptide binding, primary screen, biochemical, fluorescence polarization, TAMRA-MyoIIA peptide | hit rate 0.14% among 360,000 | inhibition, % at 10.7 µM;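 active means mean inhibition of at least 70% across replicates, with every replicate also reaching that level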
#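 Compound dosing: one dose per compound; test system: human S100A4 monomer with TAMRA-labelled myosin IIA peptide; probe or stimulus: TAMRA-labelled myosin IIA heavy-chain peptide probe, 5 nM; medium: HEPES buffer with Ca2+, pH 7.2; schedule: 5 min incubation before reading; benchmarks: neutral control DMSO, positive control TFP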
# SIRT5 block: SIRT5 desuccinylase inhibitors, primary screen, biochemical, fluorescence imaging, single point, set 5; Purified SirT5, succinyl-peptide AMC, trypsin-coupled fluorescence; inhibition, % at 15 µM; hit rate 1.1% among 330,000; NAD-dependent protein deacylase sirtuin-5, mitochondrial (Homo sapiens), Q9NXA8; in the data active means inhibition above about 15%
# CAL PDZ FP-2: CAL PDZ peptide-binding inhibitors, primary screen, biochemical, fluorescence polarization, Cer-tagged CAL PDZ, HTS. Golgi-associated PDZ and coiled-coil motif-containing protein (Homo sapiens), Q9HD26. inhibition, % at 20 µM. purified CAL PDZ, TMR-peptide fluorescence polarization, 1 h. hit rate 0.02% among 330,000;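 active means highest replicate inhibition of at least 40%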;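 further: plate controls were DMSO neutral control wells for no effect and unlabeled competitor peptide control wells for full effect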
#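 Control set: unlabelled peptide and DMSO controls / Material: purified CerCALP PDZ construct / Timing: 1 h incubation at room temperature before polarization reading / Doses: 20 µM, one dose / Detection: fluorescence polarization (mP)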
# Starred values were filed as active, the others as inactive; ? = inconclusive; · = no result shown; + = active, no number. Shown are actives, neighbours in structure and some others; about 2.9% of the full set was active somewhere.
SMILES,CAL PDZ FP-1,ERAP1 inh,DENV2 CPE rescue,S100A4 MyoIIA,SIRT5 block,CAL PDZ FP-2
COc1ccc(C#Cc2ccc([C@H]3[C@H](CO)N4C(=O)CN(C(=O)c5cccnc5)C[C@@H]34)cc2)cc1,·,4,3,-6,37*,·
CO[C@@H]1CN(C)C(=O)c2ccc(NC(C)=O)cc2OC[C@@H](C)N(Cc2nccs2)C[C@H]1C,·,-1,-6,10,-2,·
CC[N+](C)(CC)CCC(c1ccccc1)C1CCCCC1 (stereo unspecified),-9,109*,5,-1,1,0
COCCSc1nnc(NC(=O)Cc2ccc(OC)cc2)s1,49*,6,14,5,-7,0
C[C@@H]1CCCCO[C@H](CN(C)S(=O)(=O)c2ccc(Cl)cc2)[C@H](C)CN([C@@H](C)CO)C(=O)c2cc(NS(=O)(=O)c3ccccc3)ccc2O1,·,-2,-11,-9,16*,·
C/C=C/c1ccc([C@H]2[C@H](CO)N[C@H]2CN(C(=O)C2CCC2)C(C)C)cc1,·,1,23*,-50,0,·
CCCC(=O)Nc1ccc2c(c1)C(=O)N(C)C[C@H](OC)[C@H](C)CN(Cc1ccccc1)[C@@H](C)CO2,·,-4,-2,98*,0,·
COCC#Cc1ccc2c(c1)O[C@@H](CN(C)Cc1ccncc1)[C@H](C)CN([C@H](C)CO)S2(=O)=O,·,-1,20*,-5,-4,·
CC(=O)N1c2ccc(S(=O)(=O)NCC3CCC(C(=O)NCc4ccc(C)cc4)CC3)cc2CC1C (stereo unspecified),·,-1,4,0,-8,-1
O=C(C[C@@H]1CC[C@H]2[C@@H](COC[C@H](O)CN2Cc2ccc(Cl)cc2)O1)NCc1cccc(F)c1,·,3,-3,-2,-8,·
N#CCC(=O)Nc1ccc(C(=O)OCC(=O)NC(=O)Nc2ccc3c(c2)OCCO3)cc1,62*,-1,0,-7,6,-2
CS(=O)(=O)N1CC2(C1)[C@H](c1ccccc1)[C@H](CO)N2CCC(F)(F)F,·,-2,-1,1,-5,·
O=C(C1CCOCC1)N1[C@H](CO)[C@@H]2c3ccccc3NC[C@@H]21,·,·,·,·,-2,·
O=C(C[C@H]1C[C@H]2c3cc(NC(=O)Nc4ccccc4)ccc3O[C@H]2[C@H](CO)O1)NCc1ccncc1,·,1,62*,2,1,·
COCC(=O)Nc1ccc2c(c1)[C@H]1C[C@@H](CC(=O)O)O[C@@H](CO)[C@H]1O2,·,-3,43*,-6,-3,·
COc1cc([N+](=O)[O-])cc(/C=N/NC(=O)Cn2cncn2)c1O,48*,5,-1,0,2,0
CCCOc1ccc(-c2nn(-c3ccccc3)cc2/C=C2\SC(N)=NC2=O)cc1C,3,1,12,1,-1,0
O=C(C[C@@H]1CC[C@H](NC(=O)NC2CCCCC2)[C@H](CO)O1)NCc1ccc(Cl)cc1,·,2,0,-42,-2,·
Nc1sc(Cc2ccccc2)cc1C(=O)c1c(-c2ccccc2)[nH]c2ccccc12,·,·,84*,-5,0,·
C[C@H](CO)N1C[C@H](C)[C@H](CN(C)C(=O)Nc2ccc(C(F)(F)F)cc2)OCCCC[C@H](C)Oc2ccc(NC(=O)Nc3ccc(C(F)(F)F)cc3)cc2C1=O,·,·,-6,·,·,·
CC=Cc1ccc2n(c1=O)C[C@@H]1[C@@H](CO)[C@H](C(=O)NCc3ccc4c(c3)OCO4)[C@H]2N1C(=O)CC (mixture of isomers),·,1,-3,0,4,·
C[C@H]1CCCCO[C@H](CN(C)C(=O)CCC(F)(F)F)[C@@H](C)CN([C@@H](C)CO)C(=O)c2cc(NS(=O)(=O)c3ccc(Cl)cc3)ccc2O1,·,0,-4,8,15*,·
O=C(NCC[C@@H]1CC[C@H](NS(=O)(=O)c2ccc(F)cc2)[C@H](CO)O1)c1ccccc1F,·,-4,2,6,-7,·
C=CCNc1oc(-c2cccs2)nc1S(=O)(=O)c1ccccc1,39*,0,-2,-15,-2,4
COc1ccc(C(=O)O)nc1C,-4,-3,2,-14,17*,-3
SMILES,CAL PDZ FP-1,ERAP1 inh,DENV2 CPE rescue,S100A4 MyoIIA,SIRT5 block,CAL PDZ FP-2
COc1ccccc1N(CC(=O)N1CCCC1)S(=O)(=O)c1ccc(C)cc1,-4,3,54*,3,1,-2
CN1C(=O)/C(=C\c2cccc(OCc3ccccc3)c2)SC1=S,1,2,-7,0,-2,1
COc1ccc(CNC(=O)[C@H](C)N2C(=O)N3CCc4c([nH]c5ccc(OC)cc45)[C@@]3(C)C2=O)cc1,10,3,5,-3,-1,0
COCCCNCC(O)COc1cccc2[nH]c(C)cc12 (stereo unspecified),2,32*,-5,-1,-1,0
CN(C)C(=O)c1cccc(-c2ccc3c(c2)[C@@H]2[C@@H](CCN2C(=O)Cc2ccncc2)[C@@H](CO)N3)c1,·,·,104*,·,·,·
O=C(CCN1CCCCC1)NCC[C@H]1CC[C@@H](NC(=O)C2CCCCC2)[C@H](CO)O1,·,6,-3,2,-1,·
O=C(C[C@H]1CC[C@@H](NC(=O)CC2CC2)[C@@H](CO)O1)NCC(F)(F)F,·,1,1,4,5,·
CCn1c(SC)nnc1-c1nn(-c2ccccc2)ccc1=O,·,103*,8,-2,-2,0
Cc1ccc(C(=O)N[C@@H](C)CN2C3=NC[C@H](C(C)C)N3C[C@H]2Cc2ccc(O)cc2)cc1Br,-3,·,106*,-2,·,-2
O=C(O)CCS(=O)(=O)c1cccc2cccnc12,2,·,·,·,·,-1
C[C@H](CO)N1C[C@H](C)[C@@H](CN(C)Cc2ccc(Oc3ccccc3)cc2)Oc2ccc(NC(=O)Nc3ccccc3)cc2CC1=O,·,2,18,22,6,·
Cc1ccc(S(=O)(=O)Nc2ccc3c(c2)C(=O)N([C@@H](C)CO)C[C@H](C)[C@@H](CN(C)C(=O)Nc2ccc(C(F)(F)F)cc2)O3)cc1,·,0,?,4,16*,·
C[C@@H]1CN([C@H](C)CO)C(=O)c2cc(C#Cc3ccccc3)cnc2O[C@H]1CN(C)C(=O)C1CC1,·,-2,13,1,-4,·
C[C@@H]1CCCCO[C@@H](CN(C)C(=O)Nc2ccccc2)[C@@H](C)CN([C@@H](C)CO)C(=O)c2cc(NS(=O)(=O)c3ccccc3)ccc2O1,·,2,0,-5,5,·

# Screening data (PubChem BioAssay)
